Measurements from ChEMBL document CHEMBL2424615, “Design, synthesis, and characterization of novel tetrahydropyran-based bacterial topoisomerase inhibitors with potent anti-gram-positive activity” (J Med Chem, 2013).
pIC50: −log10 of the molar value.

Assays:
[1] = Inhibition of wild type Escherichia coli ATCC 25922 DNA gyrase subunit 2GyrA/2GyrB assessed as pBR322 supercoiling after 1 hr
[2] = Oral bioavailability in Wistar rat at 10 mg/kg; format: ADME, organism-based; conditions: in vivo
In short: (§1)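 Male Wistar rats (n = 3) dosed by iv bolus (0.5 or 1 mg/kg) or orally (1 or 10 mg/kg); iv vehicles included pH 4.5 aqueous solution, 5% DMSO in water, or 10% PG/10% PEG400 in water pH 7; oral as pH 5.6 aqueous suspension or microsuspension in 7.5% modified gelatin. Blood sampled by preimplanted catheter over 24 h; plasma by LC-MS/MS, LOQ 1.5 ng/mL.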

[3] = Intrinsic clearance in rat liver microsomes at 1 uM; format: ADME, Microsome; conditions: read-out: CLH
[4] = Clearance in Wistar rat at 1 mg/kg, iv administered as bolus dose; format: ADME, organism-based; design: dose 1 mg/kg, route intravenous; conditions: in vivo; in short: as §1
[5] = AUC in Wistar rat at 10 mg/kg, po; format: ADME, organism-based; design: dose 10 mg/kg, route oral; conditions: plasma; in short: as §1
[6] = Volume of distribution at steady state in Wistar rat at 1 mg/kg, iv administered as bolus dose and 10 mg/kg, po; format: ADME, organism-based; conditions: in vivo, read-out: Vdss; in short: as §1
[7] = target: DNA gyrase (Staphylococcus aureus, UniProt P0A0K8+P20831); assay: Inhibition of wild type Staphylococcus aureus DNA gyrase subunit 2GyrA/2GyrB assessed as pBR322 supercoiling after 1 hr; format: protein-complex assay
[8] = system: Staphylococcus aureus; assay: Antibacterial activity against NXL-101-resistant Staphylococcus aureus A-234 harboring DNA gyrase subunit A D83N mutant assessed as growth inhibition by broth microdilution method; format: functional
[9] = Half life in Wistar rat at 1 mg/kg, iv administered as bolus dose and 10 mg/kg, po; format: ADME, organism-based; conditions: in vivo; in short: as §1
[10] = system: Streptococcus pneumoniae; assay: Antibacterial activity against wild type Streptococcus pneumoniae ATCC 49619 assessed as growth inhibition by broth microdilution method; format: functional
[11] = system: Pseudomonas aeruginosa; assay: Antibacterial activity against wild type Pseudomonas aeruginosa ATCC 27853 assessed as growth inhibition by broth microdilution method; format: functional
[12] = AUC in Wistar rat at 1 mg/kg, iv administered as bolus dose; format: ADME, organism-based; design: dose 1 mg/kg, route intravenous; conditions: plasma; in short: as §1
[13] = target: Topoisomerase IV (Staphylococcus aureus, UniProt P0C1S7+P0C1U9); assay: Inhibition of wild type Staphylococcus aureus ATCC 29213 topoisomerase-4 subunit 2GrlA/2GrlB assessed as pBR322 relaxation after 1 hr; format: protein-complex assay
[14] = Intrinsic clearance in human liver microsomes at 1 uM; format: ADME, Microsome; conditions: read-out: CLH
[15] = system: Escherichia coli; assay: Antibacterial activity against wild type Escherichia coli ATCC 25922 assessed as growth inhibition by broth microdilution method; format: functional
[16] = system: Staphylococcus aureus; assay: Antibacterial activity against wild type Staphylococcus aureus ATCC 29213 assessed as growth inhibition by broth microdilution method; format: functional
[17] = Intrinsic clearance in mouse liver microsomes at 1 uM; format: ADME, Microsome; conditions: read-out: CLH
[18] = system: Staphylococcus aureus; assay: Antibacterial activity against methicillin and quinolone-resistant Staphylococcus aureus A-798 assessed as growth inhibition by broth microdilution method; format: functional
[19] = target: DNA gyrase subunit A (Staphylococcus aureus, UniProt P20831, S84L); assay: Inhibition of quinolone-resistant Staphylococcus aureus A-798 DNA gyrase S84L mutant assessed as pBR322 supercoiling after 1 hr
[20] = Inhibition of wild type Escherichia coli ATCC 25922 DNA topoisomerase-4 subunit 2ParC/2ParE assessed as pBR322 relaxation after 1 hr
[21] = system: Enterococcus faecium; assay: Antibacterial activity against vancomycin-resistant Enterococcus faecium A-949 assessed as growth inhibition by broth microdilution method; format: functional
[22] = target: DNA gyrase subunit A (Staphylococcus aureus, UniProt P20831, D83N); assay: Inhibition of NXL-101-resistant Staphylococcus aureus DNA gyrase D83N mutant assessed as pBR322 supercoiling after 1 hr
[23] = system: Staphylococcus aureus; assay: Antibacterial activity against NXL-101-resistant Staphylococcus aureus harboring DNA gyrase D83N mutant assessed as growth inhibition by broth microdilution method; format: functional
[24] = target: hERG (KCNH2) (Homo sapiens, UniProt Q12809); assay: Inhibition of human ERG expressed in CHO cells at 10 uM after 3 mins by patch clamp assay relative to control; format: cell-based; conditions: CHO cells that express human ERG
Sequence of hERG (KCNH2) (Q12809 whole entry): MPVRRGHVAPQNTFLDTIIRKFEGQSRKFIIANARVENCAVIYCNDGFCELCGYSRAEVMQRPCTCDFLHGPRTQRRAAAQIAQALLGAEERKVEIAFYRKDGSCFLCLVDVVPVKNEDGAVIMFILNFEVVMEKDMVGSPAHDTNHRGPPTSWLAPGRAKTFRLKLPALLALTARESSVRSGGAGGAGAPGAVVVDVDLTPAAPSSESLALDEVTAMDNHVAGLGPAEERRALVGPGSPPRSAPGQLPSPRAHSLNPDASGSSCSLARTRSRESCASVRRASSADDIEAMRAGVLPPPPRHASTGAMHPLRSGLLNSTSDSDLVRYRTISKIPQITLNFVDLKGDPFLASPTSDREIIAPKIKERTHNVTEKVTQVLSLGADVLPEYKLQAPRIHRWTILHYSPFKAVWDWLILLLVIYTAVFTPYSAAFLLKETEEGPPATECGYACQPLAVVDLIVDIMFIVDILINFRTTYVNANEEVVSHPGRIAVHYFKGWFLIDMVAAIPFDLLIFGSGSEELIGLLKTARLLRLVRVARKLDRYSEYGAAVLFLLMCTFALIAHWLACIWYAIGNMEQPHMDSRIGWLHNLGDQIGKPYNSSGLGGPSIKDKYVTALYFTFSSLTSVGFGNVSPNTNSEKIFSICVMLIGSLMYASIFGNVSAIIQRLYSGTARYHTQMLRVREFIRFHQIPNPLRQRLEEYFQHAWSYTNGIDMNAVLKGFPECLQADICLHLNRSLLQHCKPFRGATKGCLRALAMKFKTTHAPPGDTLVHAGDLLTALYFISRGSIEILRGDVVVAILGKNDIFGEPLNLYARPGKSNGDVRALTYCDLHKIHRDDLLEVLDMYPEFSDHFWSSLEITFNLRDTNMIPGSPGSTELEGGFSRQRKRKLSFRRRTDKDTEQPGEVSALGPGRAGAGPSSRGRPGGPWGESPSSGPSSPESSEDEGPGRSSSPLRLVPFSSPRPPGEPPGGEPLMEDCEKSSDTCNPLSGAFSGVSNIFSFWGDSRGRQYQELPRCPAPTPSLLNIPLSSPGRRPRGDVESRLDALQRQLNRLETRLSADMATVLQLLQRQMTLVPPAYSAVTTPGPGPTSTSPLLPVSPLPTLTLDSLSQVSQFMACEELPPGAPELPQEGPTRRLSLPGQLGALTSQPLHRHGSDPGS

[25] = system: Rattus norvegicus; assay: Unbound clearance in Wistar rat at 1 mg/kg, iv administered as bolus dose and 10 mg/kg, po; format: ADME, organism-based; conditions: in vivo; in short: as §1
[26] = Fraction unbound in Wistar rat plasma at 1 mg/kg, iv administered as bolus dose and 10 mg/kg, po; format: ADME, organism-based
[27] = system: Staphylococcus aureus; assay: Spontaneous resistance frequency for Staphylococcus aureus ATCC 25923 at 4 times MIC to 16 times MIC after 48 hrs relative to NXL-101; format: functional
In short: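 Incubated 48 h at 37 °C. Frequency calculated as resistant colonies divided by viable bacteria plated, with the viable count taken on drug-free agar.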

SMILES | pIC50 [1] | pIC50 [7] | MIC [8] [µg/mL] | MIC [10] [µg/mL] | MIC [11] [µg/mL] | pIC50 [13] | MIC [15] [µg/mL] | MIC [16] [µg/mL] | MIC [18] [µg/mL] | pIC50 [20] | MIC [21] [µg/mL] | MIC [23] [µg/mL] | inhibition at 0.05 h, 10 µM [24] [%] | further results
COc1ccc2nccc(CC[C@@H]3CC[C@@H](NCc4ccc5c(n4)NC(=O)CS5)CO3)c2n1 | 6.92 | 7.52 | 1 | 0.06 | > 8 | 6.30 | 1 | 0.03 |  |  |  |  |  | bioavailability [2]: 29%; microsomal CLint at 1 µM [3]: > 1250 µL/min/mg; clearance [4]: 36 mL/min/kg; AUC [5]: 1320 ng·h/mL; Vd [6]: 3.2 L/kg; half-life [9]: 1.2 h; AUC [12]: 463 ng·h/mL; microsomal CLint at 1 µM [14]: 347 µL/min/mg; microsomal CLint at 1 µM [17]: 954 µL/min/mg
COc1ccc2ncc(F)c([C@@H](O)CC[C@@H]3CCN(CCSc4cccs4)C[C@@H]3C(=O)O)c2c1 | 4.49 | 6.90 |  | 1 | > 8 | 3.89 | > 8 | 0.125 | 0.25 | 5.70 | 1 | > 8 |  | pIC50 [19]: 6.90; pIC50 [22]: 3.89
N#Cc1ccc2ccc(=O)n(CCN3CC[C@H](NCc4cc5c(cn4)OCCO5)[C@H](F)C3)c2c1 | 5.10 | 7.52 |  | 0.25 | > 8 | 5.10 | 8 | 0.015 | 0.015 | 6.90 | 0.5 | 1 |  | pIC50 [19]: 7.52; pIC50 [22]: 4.49
COc1ccc2nccc([C@@H](O)[C@H](O)[C@@H]3CC[C@@H](NCc4cc5c(cn4)OCCO5)CO3)c2n1 | 5.10 | 7.52 | 4 | 0.5 | > 8 | 5.10 | 8 | 0.06 |  | 6.90 |  |  | 27 | 
COc1ccc2nccc(CC[C@@H]3CC[C@@H](NCc4cc5c(cn4)OCCO5)CO3)c2n1 | 5.10 | > 7.52 | 4 | 0.5 | > 8 | < 5.10 | 8 | 0.06 |  | 6.90 |  |  | 82 | 
COc1cnc2cccc([C@@H](O)[C@H](O)[C@@H]3CC[C@@H](NCc4ccc5c(n4)NC(=O)CS5)CO3)c2n1 | 6.30 | 7.52 | 0.5 | 0.06 | > 8 | 5.70 | 2 | 0.03 |  | 6.90 |  |  | 55 | bioavailability [2]: 26%; microsomal CLint at 1 µM [3]: 92 µL/min/mg; clearance [4]: 53 mL/min/kg; CL free [25]: 294 mL/min/kg; AUC [5]: 817 ng·h/mL; fraction unbound [26]: 0.18; Vd [6]: 18 L/kg; half-life [9]: 5.9 h; AUC [12]: 313 ng·h/mL; microsomal CLint at 1 µM [14]: 45 µL/min/mg; microsomal CLint at 1 µM [17]: 39 µL/min/mg
O=C(O)c1cn(C2CC2)c2cc(N3CCNCC3)c(F)cc2c1=O [CIPROFLOXACIN] | 6.30 |  |  | 1 | 0.25 |  | 0.016 | 0.25 | > 8 |  | > 8 | 0.25 |  | 
COc1cc(F)c2nccc([C@@H](O)[C@H](O)[C@@H]3CC[C@@H](NCc4ccc5c(n4)NC(=O)CS5)CO3)c2c1 | 5.70 | 6.90 | 4 | 0.25 | > 8 | 5.10 | 4 | 0.03 |  | 6.90 |  |  | 20 | 
COc1cnc2ccc(F)c([C@@H](O)[C@H](O)[C@@H]3CC[C@@H](NCc4ccc5c(n4)NC(=O)CS5)CO3)c2n1 | 6.30 | 7.52 | 1 | 0.5 | > 8 | 5.70 | 4 | 0.06 |  | 6.90 |  |  | 44 | 
COc1ccc2ncc(F)c([C@@H](O)[C@H](O)[C@@H]3CC[C@@H](NCc4ccc5c(n4)NC(=O)CS5)CO3)c2n1 | 6.30 | 7.52 | 0.25 | 0.06 | > 8 | 6.30 | 1 | 0.03 |  | 7.52 |  |  | 54 | fold change (FC) [27]: 10
COc1ccc2nccc(NC(=O)[C@H]3CC[C@H](NCc4ccc5c(n4)NC(=O)CS5)CC3)c2n1 |  | 7.52 |  | 0.063 | 8 | 6.90 | 0.25 | 0.015 | 0.015 | 8.10 | 0.063 | 0.25 |  | pIC50 [19]: 8.10; pIC50 [22]: 5.10
COc1ccc2ncc(F)c([C@@H](O)[C@H](O)[C@@H]3CC[C@@H](NCc4cc5c(nn4)OCCS5)CO3)c2n1 | 5.10 | 6.90 | 8 | 0.06 | > 8 | 5.10 | > 8 | ≤ 0.015 |  | 6.30 |  |  | 3 | 
O=c1ccc2ccc(F)c3c2n1CC3CN1CCC(NCc2cc3c(cn2)OCCO3)CC1 (configuration not stated) |  | 6.90 |  | 0.015 | > 8 | 5.70 | 1 | 0.015 | 0.015 | 6.30 | 0.06 | 1 |  | pIC50 [19]: 7.52; pIC50 [22]: 5.70
COc1cnc2cccc([C@@H](O)[C@H](O)[C@@H]3CC[C@@H](NCc4ccc5c(n4)NC(=O)CS5)CO3)c2c1 | 5.70 | 6.90 | > 8 | 0.25 | > 8 | 6.30 | 8 | 0.25 |  | 6.90 |  |  | 17 | 
